Measured values as given in ChEMBL document CHEMBL1142962, “Antiproliferative prenylated stilbenes and flavonoids from Macaranga alnifolia from the Madagascar rainforest” (J Nat Prod, 2007).

Tests used:
Assay type in all cases: functional
Settings in all cases: Homo sapiens
UACC-257 = test: Growth inhibition of UACC257 cells
How it was run: (§1)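 Tested in the NCI 60 human tumour cell line screen, which was run by NCI. The value for each line is the GI50, the concentration giving 50% growth inhibition. Results are also shown as a mean graph across the full panel.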

UO-31 = test: Growth inhibition of UO31 cells
LOX IMVI = test: Growth inhibition of LOX IMVI cells; how it was run: as §1
SF-295 [1] = test: (§2) Growth inhibition of SF295 cells; how it was run: as §1
K562 = test: Growth inhibition of K562 cells; how it was run: as §1
NCI/ADR-RES = test: Growth inhibition of NCI/ADR-RES cells
SK-OV-3 = test: Growth inhibition of SKOV3 cells
MCF7 = test: Growth inhibition of MCF7 cells; how it was run: as §1
NCI-H522 = test: Growth inhibition of NCI-H522 cells; how it was run: as §1
T47D = test: Growth inhibition of T47D cells; how it was run: as §1
HCT-15 = test: Growth inhibition of HCT15 cells
SF-295 [2] = test: as §2; remark: listed apart in the source
OVCAR-8 = test: Growth inhibition of OVCAR8 cells; how it was run: as §1
NCI-H322M = test: Growth inhibition of NCI-H322M cells
SW-620 = test: Growth inhibition of SW620 cells; how it was run: as §1
SF-268 = test: Growth inhibition of SF268 cells
SNB-19 = test: Growth inhibition of SNB19 cells
NCI-H460 = test: Growth inhibition of NCI-H460 cells
A549 = test: Growth inhibition of A549/ATCC cells
HT-29 = test: Growth inhibition of HT29 cells; how it was run: as §1
UACC-62 = test: Growth inhibition of UACC62 cells
HOP-62 = test: Growth inhibition of HOP62 cells
SK-MEL-2 = test: Growth inhibition of SK-MEL-2 cells
SF-539 = test: Growth inhibition of SF539 cells; how it was run: as §1
SK-MEL-28 = test: Growth inhibition of SK-MEL-28 cells; how it was run: as §1
MDA-MB-435 = test: Growth inhibition of MDA-MB-435 cells
MOLT-4 = test: Growth inhibition of MOLT4 cells; how it was run: as §1
[3] = read-out: Log LC50 (the source's name) (converted)

Question: For COc1cc(/C=C/c2cc(O)c(CC=C(C)C)c(O)c2)cc2c1O[C@]1(C)C[C@@H](O)[C@@H](O)C(C)(C)[C@H]1C2 [SCHWEINFURTHIN E], which GI50 (UACC-257) is on record?
Answer: 166 nM

Question: What about the CC50 (UACC-257; [3]) of the same compound?
Answer: 37200 nM

Question: And the TGI (UACC-257; read-out: Log TGI (converted))?
Answer: 3630 nM

Question: And the GI50 (UO-31)?
Answer: 105 nM

Question: And the CC50 (UO-31; [3])?
Answer: > 100000 nM

Question: What about the TGI (UO-31; read-out: Log TGI (converted)) of the same compound?
Answer: > 100000 nM

Question: And the GI50 (LOX IMVI)?
Answer: 646 nM

Question: What about the CC50 (LOX IMVI; [3]) of the same compound?
Answer: 6170 nM

Question: What about the TGI (LOX IMVI; read-out: Log TGI (converted)) of the same compound?
Answer: 2340 nM

Question: What about the GI50 (SF-295 [1]) of the same compound?
Answer: < 10 nM

Question: And the TGI (SF-295 [1])?
Answer: < 10 nM

Question: And the GI50 (K562)?
Answer: < 10 nM

Question: And the TGI (K562; read-out: Log TGI (converted))?
Answer: 692 nM

Question: What about the GI50 (NCI/ADR-RES) of the same compound?
Answer: 2240 nM

Question: And the CC50 (NCI/ADR-RES; [3])?
Answer: 50100 nM

Question: What about the TGI (NCI/ADR-RES; read-out: Log TGI (converted)) of the same compound?
Answer: 6610 nM

Question: And the LC50 (SK-OV-3)?
Answer: 93300 nM

Question: What about the GI50 (SK-OV-3; read-out: GI50) of the same compound?
Answer: 2200 nM

Question: What about the TGI (SK-OV-3; read-out: Log TGI (converted)) of the same compound?
Answer: 11000 nM

Question: What about the GI50 (SK-OV-3; read-out: pGI50 (converted)) of the same compound?
Answer: 2750 nM

Question: What about the GI50 (MCF7) of the same compound?
Answer: 61.7 nM

Question: And the CC50 (MCF7; [3])?
Answer: > 100000 nM

Question: And the TGI (MCF7; read-out: Log TGI (converted))?
Answer: 26900 nM

Question: And the GI50 (NCI-H522)?
Answer: 2000 nM

Question: And the CC50 (NCI-H522; [3])?
Answer: > 100000 nM

Question: What about the TGI (NCI-H522; read-out: Log TGI (converted)) of the same compound?
Answer: > 100000 nM

Question: What about the GI50 (T47D) of the same compound?
Answer: 3240 nM

Question: What about the CC50 (T47D; [3]) of the same compound?
Answer: > 100000 nM

Question: What about the TGI (T47D; read-out: Log TGI (converted)) of the same compound?
Answer: > 100000 nM

Question: What about the GI50 (HCT-15) of the same compound?
Answer: 603 nM

Question: And the CC50 (HCT-15; [3])?
Answer: 26900 nM

Question: What about the TGI (HCT-15; read-out: Log TGI (converted)) of the same compound?
Answer: 3630 nM

Question: What about the GI50 (SF-295 [2]) of the same compound?
Answer: < 10 nM

Question: And the CC50 (SF-295 [2]; [3])?
Answer: < 10 nM

Question: What about the TGI (SF-295 [2]; read-out: Log TGI (converted)) of the same compound?
Answer: < 10 nM

Question: What about the GI50 (OVCAR-8; read-out: GI50) of the same compound?
Answer: 2200 nM

Question: What about the CC50 (OVCAR-8; [3]) of the same compound?
Answer: > 100000 nM

Question: And the TGI (OVCAR-8; read-out: Log TGI (converted))?
Answer: 6760 nM

Question: And the GI50 (OVCAR-8; read-out: pGI50 (converted))?
Answer: 2510 nM

Question: What about the GI50 (NCI-H322M) of the same compound?
Answer: 288 nM

Question: What about the CC50 (NCI-H322M; [3]) of the same compound?
Answer: 13800 nM

Question: What about the TGI (NCI-H322M; read-out: Log TGI (converted)) of the same compound?
Answer: 2240 nM

Question: And the GI50 (SW-620)?
Answer: 110 nM

Question: And the CC50 (SW-620; [3])?
Answer: > 100000 nM

Question: And the TGI (SW-620; read-out: Log TGI (converted))?
Answer: 2040 nM

Question: What about the GI50 (SF-268) of the same compound?
Answer: 2630 nM

Question: And the CC50 (SF-268; [3])?
Answer: > 100000 nM

Question: And the TGI (SF-268; read-out: Log TGI (converted))?
Answer: > 100000 nM

Question: And the GI50 (SNB-19)?
Answer: 11000 nM

Question: What about the CC50 (SNB-19; [3]) of the same compound?
Answer: > 100000 nM

Question: And the TGI (SNB-19; read-out: Log TGI (converted))?
Answer: > 100000 nM

Question: What about the GI50 (NCI-H460) of the same compound?
Answer: 151 nM

Question: What about the CC50 (NCI-H460; [3]) of the same compound?
Answer: > 100000 nM

Question: And the TGI (NCI-H460; read-out: Log TGI (converted))?
Answer: > 100000 nM

Question: And the GI50 (A549)?
Answer: < 10 nM

Question: What about the CC50 (A549; [3]) of the same compound?
Answer: > 100000 nM

Question: And the TGI (A549; read-out: Log TGI (converted))?
Answer: 12600 nM

Question: And the GI50 (HT-29)?
Answer: 1290 nM

Question: What about the CC50 (HT-29; [3]) of the same compound?
Answer: > 100000 nM

Question: And the GI50 (UACC-62)?
Answer: < 10 nM

Question: What about the CC50 (UACC-62; [3]) of the same compound?
Answer: 4070 nM

Question: And the TGI (UACC-62; read-out: Log TGI (converted))?
Answer: 372 nM

Question: And the GI50 (HOP-62)?
Answer: < 10 nM

Question: And the CC50 (HOP-62; [3])?
Answer: 7760 nM

Question: And the TGI (HOP-62; read-out: Log TGI (converted))?
Answer: 75.9 nM

Question: And the GI50 (SK-MEL-2)?
Answer: 3720 nM

Question: What about the CC50 (SK-MEL-2; [3]) of the same compound?
Answer: > 100000 nM

Question: And the TGI (SK-MEL-2; read-out: Log TGI (converted))?
Answer: > 100000 nM

Question: What about the GI50 (SF-539) of the same compound?
Answer: < 10 nM

Question: And the TGI (SF-539; read-out: Log TGI (converted))?
Answer: 158 nM

Question: What about the GI50 (SK-MEL-28) of the same compound?
Answer: 372 nM

Question: And the CC50 (SK-MEL-28; [3])?
Answer: > 100000 nM

Question: And the TGI (SK-MEL-28; read-out: Log TGI (converted))?
Answer: 5250 nM

Question: And the GI50 (MDA-MB-435)?
Answer: 123 nM

Question: What about the CC50 (MDA-MB-435; [3]) of the same compound?
Answer: 8710 nM

Question: And the TGI (MDA-MB-435; read-out: Log TGI (converted))?
Answer: 1950 nM

Question: What about the GI50 (MOLT-4; read-out: GI50) of the same compound?
Answer: < 10 nM

Question: What about the CC50 (MOLT-4; [3]) of the same compound?
Answer: > 100000 nM

Question: And the TGI (MOLT-4; read-out: Log TGI (converted))?
Answer: < 10 nM

Question: And the TGI (MOLT-4; read-out: TGI)?
Answer: < 10 nM

Question: What about the GI50 (MOLT-4; read-out: pGI50 (converted)) of the same compound?
Answer: < 10 nM
